Compound activity from PubChem BioAssay.
Most compounds without a hit are left out; they make up all but 2.2% or so of the library.
Rin1 Abl inh – inhibitors of Rin1-Abl protein binding, primary screen, biochemical, TR-FRET. inhibition, % at 7.35 µM. Tyrosine-protein kinase ABL1 (Homo sapiens) + Ras and Rab interactor 1 (Homo sapiens), …. AID 588664, 2011. 360,000 tested, 0.4% active; in the data active = inhibition above about 5%, passing the limit was not always enough
GSTO1 inh – inhibitors of recombinant GSTO1, primary screen, counter-screen for RBBP9 inhibitor project, biochemical, fluorescence polarization; inhibition, % at 5.96 µM; Glutathione S-transferase omega-1 (Homo sapiens), P78417; AID 1974, 2009; activity-based probe fluorescence polarization; 300,000 tested, 1.1% active;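 active = inhibition above the campaign mean inhibition plus 3 SD, cut at about 35% in these data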;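 note: 0% = GSTO1-1 with DMSO and 100% = wells lacking GSTO1-1 enzyme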
Target sequence (P78417 whole entry, looked up): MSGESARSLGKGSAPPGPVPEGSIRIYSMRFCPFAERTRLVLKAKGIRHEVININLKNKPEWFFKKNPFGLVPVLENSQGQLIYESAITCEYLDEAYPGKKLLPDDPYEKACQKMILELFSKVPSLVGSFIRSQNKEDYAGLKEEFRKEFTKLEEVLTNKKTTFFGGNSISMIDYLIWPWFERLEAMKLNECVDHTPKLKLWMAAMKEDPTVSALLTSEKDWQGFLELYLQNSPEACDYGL
PAD4 FP inh – human PAD4 inhibitors, primary screen, biochemical, fluorescence polarization, 1536-well format. Protein-arginine deiminase type-4 (Homo sapiens), Q9UM07. recombinant PAD4, RCA probe fluorescence polarization. inhibition, % at 6.36 µM. 330,000 tested, 0.41% active. AID 485272, 2010;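 active = percent inhibition above a cutoff equal to the mean of all tested compounds plus 3 SD, cut at about 15% in these data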;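 note: 0% = PAD4 with RCA probe and DMSO and 100% = probe without PAD4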
Apaf-1 inh – inhibitors of human Apaf-1 apoptosome, primary screen, biochemical, DEVD-Rh110 fluorescence, uHTS; Apoptotic protease-activating factor 1 (Homo sapiens), O14727; reconstituted apoptosome caspase-3 activity; inhibition, % at 20 µM; 330,000 tested, 0.71% active; AID 489030, 2010; active = inhibition of at least 40% at 20 µM;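 note: plate controls were DMSO wells for no effect and DEVD-CHO caspase inhibitor wells for full effect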
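System: Apoptosome proteins | Medium: Hepes pH 7.5 with detergent and BSA | Also added: Cytochrome c trigger plus (Z-DEVD)2-Rh110 caspase-3 substrate | Incubation: 30 min compound preincubation, 50 min activation, room temperature | Detection: Rhodamine 110 fluorescence at Ex 480/Em 540 nm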
UBC13 polyUb – UBC13 polyubiquitin chain formation inhibitors, primary screen, biochemical, TR-FRET, uHTS; 330,000 tested, 0.47% active; inhibition, % at 20 µM; Ubiquitin-conjugating enzyme E2 N (Homo sapiens), P61088; AID 485273, 2010; in the data active = inhibition above about 45%, passing the limit was not always enough; inconclusive = no clear call, values can overlap the other calls
Target sequence (P61088 whole entry, looked up): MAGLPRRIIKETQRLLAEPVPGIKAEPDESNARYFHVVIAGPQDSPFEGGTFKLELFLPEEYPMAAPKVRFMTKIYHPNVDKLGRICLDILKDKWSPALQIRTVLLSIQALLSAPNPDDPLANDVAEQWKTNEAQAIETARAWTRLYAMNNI
SUMO HTRF inh – inhibitors of in vitro SUMOylation cascade, primary screen, biochemical, HTRF, uHTS | SUMO-conjugating enzyme UBC9 (Homo sapiens), P63279 | HTRF SUMOylation assay, SAE1/SAE2 + UBC9 | inhibition, % at 35 µM | 290,000 tested, 0.36% active; in the data active = inhibition above about 50%, passing the limit was not always enough; inconclusive = no clear call, values can overlap the other calls
Target sequence (P63279 whole entry, looked up): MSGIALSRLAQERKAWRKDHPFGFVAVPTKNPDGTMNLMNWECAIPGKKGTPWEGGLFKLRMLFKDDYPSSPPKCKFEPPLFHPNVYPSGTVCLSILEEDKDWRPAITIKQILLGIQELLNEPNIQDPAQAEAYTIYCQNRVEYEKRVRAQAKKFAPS
Apaf-1 inh conf – Apaf-1 inhibitors, single-dose retest, confirmation, biochemical, fluorescence, DEVD-Rh110, 20 µM. 1,800 tested, 25% active. inhibition, % at 20 µM. reconstituted apoptosome, caspase-3 DEVD-Rh110 fluorescence. shares compounds with Apaf-1 inh;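 active = mean inhibition of at least 40% at 20 µM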;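 note: plate controls were DMSO wells for no effect and DEVD-CHO caspase inhibitor control wells for full effect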
Rh110 interf inh – Rh110 fluorescence interference by putative Apaf-1 inhibitors, confirmation, artefact control for Apaf-1 inhibitor project, biochemical, 20 µM; activation (fluorescence interference), % at 20 µM; quenched caspase reaction; 1,800 tested, under 10 active; shares compounds with Apaf-1 inh;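 active = signal rise of 40% or more at 20 µM, treated as a fluorescence artifact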
Fluor interf inh – fluorescence interference of Apaf-1 inhibitor hits, dose response, artefact control for Apaf-1 inhibitor project; IC50, µM; shares compounds with Apaf-1 inh; 460 tested, under 10 active; fluorescence interference counterscreen, Apaf-1 assay format; call rule not given here
Active calls of the source: *; ? = inconclusive; · = not tested or not shown; ! = a repeat was not active.

SMILES	Rin1 Abl inh	GSTO1 inh	PAD4 FP inh	Apaf-1 inh	UBC13 polyUb	SUMO HTRF inh	Apaf-1 inh conf	Rh110 interf inh	others
Cn1c(NC(=O)c2ccc(Cl)s2)cc(=O)n(C)c1=O	4	0	2	66*	3	12	10	-3
Cc1cc(C)c(C#N)c(SCC(=O)Nc2nonc2N)n1	-1	12	2	64*	5	12	12	14
COc1ccc(Br)cc1C1CC(=O)N2CN(Cc3ccccc3)CSC2=C1C#N (configuration not stated)	-4	-5	-1	78*	-5	51	20	0
Cc1ccc(SCC(=O)OCC(=O)NCCNC(=O)COC(=O)CSc2ccc(C)c(C)c2)cc1C	3	-2	-2	40*	11	·	20	16
N#Cc1c(NCCCO)nc(NCc2ccccc2)c2c1CCN(Cc1ccccc1)C2	-3	17	-23	69*	-37	25	21	2
C=CC[C@@H](Cc1ccc(F)cc1)C(=O)OC[C@H]1CCCN1C(=O)[C@@H](CC=C)CC(=O)N[C@H](CO)Cc1ccccc1	4	·	-6	41*	6	·	19	7
C=CCN(CC=C)C(=O)c1ccc(OC2CCN(C(C)=O)CC2)c(OC)c1	1	3	-1	0	-2	7	·	·
CCCCN(C)S(=O)(=O)c1ccc(C(=O)N(CCN(C)C)c2nc3ccc(C)cc3s2)cc1	-3	4	1	-2	22	-11	·	·
Oc1cc(NCCc2cccnc2)cc2cccnc12	-2	·	6	56*	28	·	47*	5	Fluor interf inh=>100
C=CCC[C@@H](Cc1ccc(F)cc1)C(=O)OC[C@@H]1CCCN1C(=O)[C@H](CC=C)CC(=O)N[C@H](CO)Cc1ccccc1	0	·	0	43*	13	·	28	14
O=C(COC(=O)COc1ccccc1)Nc1cccnc1Cl	4	·	-1	6	-8	·	·	·
Nc1c(C(=O)NCc2ccco2)c2nc3ccccc3nc2n1CCc1ccccc1F	-1	6	-11	61*	-24	101	34	18
Cc1c(CCC(C)C)c(=O)n2c([nH]c3ccccc32)c1C#N	-2	-13	2	60*	-4	21	65*	-2	Fluor interf inh=>100
COc1ccc(-c2nc3nc(C)c(Cc4ccccc4)c(=O)n3[nH]2)cc1	-5	-91	-2	49*	-12	19	47*	1
Cc1ccc(-c2nn3c(C)nnc3c3ccccc23)cc1S(=O)(=O)NC(C)c1ccccc1 (configuration not stated)	0	-9	0	57*	9	8	61*	8	Fluor interf inh=>100
COc1cc(C(=O)N2CCN(c3cccc(C)c3C)CC2)ccc1OCC(=O)N1CCOCC1	2	·	0	51*	25	·	39	6
CC1(C(=O)NS(=O)(=O)C2CC2)CCN(C(=O)c2ccc(F)cc2Cl)C1 (configuration not stated)	1	·	·	·	·	·	·	·
O=C(NC1CCCN(C2Cc3ccccc3C2)C1)c1ccc(F)cc1Cl (configuration not stated)	0	5	4	6	-2	1	·	·
COCCCC/C(=N\OCCN)c1ccc(C(F)(F)F)cc1	2	1	-5	99*!	-2	22	3	-3
CCOCCCn1c(SCC(=O)Nc2cc(C(C)(C)C)nn2-c2ccccc2)nc2ccccc2c1=O	-3	6	-4	40*	18	-24	23	8
CN(C)CCCNC(=O)C[C@H]1C[C@H](C(=O)N2CCCCC2)[C@@]2(CCc3ccccc3)c3[nH]c4ccc(Cl)cc4c3CCN2C1=O	1	·	0	74*	·	·	29	21
COc1ccc(COC(=O)C2=C(C)NC(=O)NC2c2cc(OC)ccc2OC)cc1 (configuration not stated)	3	-13	-2	6	5	4	·	·
CCN1/C(=C/c2ccc3ccccc3[n+]2CC)C=Cc2ccccc21	-72	-43	-72	41*	-432	-21	18	20
O=c1oc2ccc(Cl)cc2nc1/C=C(\O)c1cccs1	-5	11	2	-1	-31	-9	·	·
CCOc1cc(CNc2ccc(N3CCCCC3)cc2)cc(Br)c1OCC(=O)NC(C)(C)C	2	33	3	44*	3	19	12	-2
SMILES	Rin1 Abl inh	GSTO1 inh	PAD4 FP inh	Apaf-1 inh	UBC13 polyUb	SUMO HTRF inh	Apaf-1 inh conf	Rh110 interf inh	others
O=C1C(=O)N(Cc2ccccc2)C(=O)N1CCN1C(=O)c2ccccc2C1=O	0	-8	0	-1	-11	-2	·	·
c1ccc(C2NCCNC2c2ccccc2)cc1 (configuration not stated)	1	·	·	·	·	·	·	·
COc1ccc(-n2nc(C(=O)NCC(=O)NC3CCCC(C)C3C)c3ccccc3c2=O)cc1 (configuration not stated)	-1	1	-4	51*	15	-1	36	6
O=C(NC1CC2CCCC(C1)N2S(=O)(=O)c1ccccc1)c1ccco1 (configuration not stated)	1	-1	3	42*	-4	24	2	5
O=C(Nc1ccc2c(c1)OCCO2)NC1(C(F)(F)F)Oc2ccccc2O1	-1	25	3	4	2	-2	·	·
CCC1Nc2ncnc(N3CCN(c4ccccc4)CC3)c2N(Cc2ccccc2)C1=O (configuration not stated)	3	·	2	60*	2	·	29	14
CCOC(=O)c1cc(C)n(-c2ccc(Cl)cc2)c1C	5	2	1	-7	7	2	·	·
COC(C(=O)Nc1ccccc1C(=O)N1CCOCC1)c1ccccc1 (configuration not stated)	-2	6	0	-4	2	3	·	·
Cc1c(CCOC(=O)c2ccccc2)sc[n+]1CC(=O)c1ccc(Br)cc1	2	-8	0	25	14	2	·	·
O=C(CSc1nnc(CNC(=O)c2c(F)cccc2F)o1)NCc1ccc2c(c1)OCO2	2	·	·	·	·	·	·	·
Cc1cccc(NC2=C(NCCO)C(=O)c3ccccc3C2=O)c1	-7	42*	-3	56*	-123	54	35	9
CCc1nc2c(OCc3ccc(OC(F)F)cc3)cccn2c1N(C)C(=O)c1cccs1	4	·	·	·	·	·	·	·
CC(=O)NCC1CCCN(C(=O)c2ccc(OC3CCN(Cc4ccccn4)CC3)cc2)C1 (configuration not stated)	-1	3	-1	-3	-6	3	·	·
COc1cc(/C=C2/C(=O)N(c3ccc(Br)cc3)N=C2C)cc(OC)c1OC	15*	·	·	94*	-44	1	7	1
